Shown are actives, neighbours in structure and some others; about 2.2% of the full set was active somewhere.
TRAIL sens C8 = caspase-8 TRAIL sensitization | NB7+C8 cells + TRAIL, ATPlite viability luminescence | inhibition (viability loss, TRAIL sensitization), % at 10 µM | AID 624354 | 360,000 tested, 1% active;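 active = compounds causing at least 50% loss of cell viability in the single-dose screen, relative to plate controls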
FLuc act counter = affects firefly luciferase, flagging false hits in luciferase stimulation screens. P08659. AID 1027. 200,000 tested, under 10 active. ATPlite luciferase biochemical, luminescence, 10 min; 0 = ATP-free wells, 1 = DMSO control. activation factor at 10 µM;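 active = luciferase activation factor, scaled between plate controls, of at least 2 with compound at 10 µM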
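System: cell-free luciferase reagent; medium: PBS as buffer for the ATP substrate; doses: test compounds dosed from 2 mM stocks in 100% DMSO; incubation: 10 min, room temperature; measured by: luminescence from luciferase reaction; read-out: luciferase activation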
PPC-1+TRAIL kill = kills PPC-1 cancer cells in the presence of TRAIL; PPC-1 cells + TRAIL, ATPLite viability luminescence; cell killing (% activity), % at 4 µM or 5 µM; 220,000 tested, 0.41% active;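 active = cell killing above 50% in the first pass at 4 µM, then a duplicate retest at 5 µM averaging 50% or more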;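 note: plate controls were cells with TRAIL plus DMSO for no effect and medium-only wells lacking cells for full effect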
Wee1 stabilizer = blocks degradation of human Wee1 kinase; P30291; HeLa Luc-Wee1K328M stability, luciferase luminescence; 100% = proteasome inhibitor MG132 effect; reporter increase, % at 5 µM; 220,000 tested, 1.2% active; AID 1321;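 active = activation above the mean of all tested compounds plus 3 SD, set per screening run, cut at about 8.8% in these data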;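 note: cells exposed to compound for 20 h before luminescence read; 0% = DMSO alone and 100% = MG132 at 30 µM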
FLuc inhib CS = Photinus pyralis luciferase inhibition counter-screen; P08659; inhibition, % at 10 µM; ATPLite firefly luciferase biochemical luminescence, 10 min; 200,000 tested, 1.5% active; AID 1006;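 active = inhibition above about 50% when tested at 10 µM, limit read from the data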
PKD1 kinase inh = PKD1 (human) kinase inhibition; inhibition, % (test concentration not listed); Q15139; PKD1 kinase fluorescence polarization assay; 200,000 tested, 0.056% active; in the data active = inhibition above about 50%
Target sequence (Q15139 whole entry, looked up): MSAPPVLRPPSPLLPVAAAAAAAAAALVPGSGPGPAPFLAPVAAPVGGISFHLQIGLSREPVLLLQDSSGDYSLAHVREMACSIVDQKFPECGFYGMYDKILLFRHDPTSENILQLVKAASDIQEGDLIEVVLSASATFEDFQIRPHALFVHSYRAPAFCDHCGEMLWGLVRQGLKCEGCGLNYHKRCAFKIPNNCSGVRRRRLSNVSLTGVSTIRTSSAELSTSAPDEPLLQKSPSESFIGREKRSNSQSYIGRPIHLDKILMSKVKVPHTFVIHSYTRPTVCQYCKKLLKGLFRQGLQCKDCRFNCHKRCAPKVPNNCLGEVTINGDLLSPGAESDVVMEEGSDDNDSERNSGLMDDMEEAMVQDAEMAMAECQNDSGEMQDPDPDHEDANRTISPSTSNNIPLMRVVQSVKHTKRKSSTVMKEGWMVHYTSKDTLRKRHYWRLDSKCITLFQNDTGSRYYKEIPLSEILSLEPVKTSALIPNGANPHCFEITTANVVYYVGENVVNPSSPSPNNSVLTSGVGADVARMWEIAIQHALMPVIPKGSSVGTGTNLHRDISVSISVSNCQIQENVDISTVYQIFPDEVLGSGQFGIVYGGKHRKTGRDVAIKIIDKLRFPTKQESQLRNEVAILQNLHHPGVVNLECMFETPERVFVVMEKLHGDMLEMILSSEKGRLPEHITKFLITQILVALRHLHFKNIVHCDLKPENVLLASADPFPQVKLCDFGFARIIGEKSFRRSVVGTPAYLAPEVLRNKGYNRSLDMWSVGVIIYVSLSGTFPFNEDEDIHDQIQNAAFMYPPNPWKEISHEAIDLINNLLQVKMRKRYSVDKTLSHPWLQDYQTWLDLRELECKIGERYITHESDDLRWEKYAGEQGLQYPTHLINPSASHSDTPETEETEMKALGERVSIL
Numbers without * were called inactive; / = no result given; ! = not active in a repeat.

SMILES | TRAIL sens C8 | FLuc act counter | PPC-1+TRAIL kill | Wee1 stabilizer | FLuc inhib CS | PKD1 kinase inh
Cc1cccc(NC(=O)c2nc[nH]c2C(=O)N[C@@H](CCCCNC(=O)OC(C)(C)C)C(=O)OC(C)(C)C)c1 | 51* | / | 10 | / | / | /
O=C(CSc1ccccn1)Nc1nc2ccccc2s1 | -8 | 1 | 5 | 1 | -3 | 6
CC(C)(C)c1ccc(C(=O)Nc2ccc(CC(=O)O)cc2)o1 | 18 | 0.5 | 39 | -2 | 51* | -2
CCOc1ccc(NC(=O)c2cnccn2)cc1 | 47 | 0.3 | 47 | -2 | 72* | -5
O=c1c2ccccc2oc2ccc(-c3ccc4cc[nH]c4c3)cc12 | 53* | / | / | / | / | /
O=C1c2ccccc2[C@@H]2C[C@H]3O[C@H]3CCN12 | -5 | / | / | / | / | /
Cc1cc(NC(=O)CSc2nnc(-c3cccc(Cl)c3)o2)no1 | 7 | / | / | / | / | /
CNc1ccc(C(=O)OCC(=O)NC(=O)NC2CCCC2)cc1[N+](=O)[O-] | 9 | / | / | / | / | /
Cc1nc(N2CCOCC2)nc(Oc2ccccc2)c1[N+](=O)[O-] | 3 | / | -20 | 9.2* | / | /
CCOCCCNC(=O)CN1CCN(S(=O)(=O)c2ccc3c(c2)CCC3)CC1 | -15 | / | / | / | / | /
COC(=O)Nc1nnc(-c2ccccc2Cl)s1 | 36 | 0.4 | 27 | 0 | 55* | -2
CC(C)c1ccc2c(c1)CC[C@H]1[C@](C)(CN)CCC[C@]21C | 68*! | / | / | / | / | /
CCOc1ccc(-n2c(SCC(N)=O)nc3c([nH]c4ccccc43)c2=O)cc1 | 51* | 1.1 | 18 | -1 | -5 | 0
CCCCC(=O)OCC(=O)c1ccc(OCC)cc1 | 0 | 0.5 | 26 | 1 | 53* | -6
O=C1NC(c2ccc(Br)cc2)Oc2ccccc21 (stereo not given) | -16 | / | / | / | / | /
CCOc1ccc(-c2nc(-c3cccs3)c(CC(=O)O)s2)cc1OC | 21 | 0.3 | 26 | -1 | 68* | -3
Cc1cc(NC(=O)CCSc2ccccc2)no1 | -1 | 1.1 | 5 | -2 | -5 | 4
CC1CC(C)(C)NC(=S)N1CCC(=O)N1CCN(c2ccccc2)CC1 (stereo not given) | 4 | 1 | 11 | -3 | 3 | 0
COc1cccc(CNC(=O)C2CCN(Cc3cnn(-c4ccccc4)c3-n3cccc3)CC2)c1 | 9 | 1.1 | 25 | 8.9* | -6 | -4
CC(C)(C)c1ccc(CSc2nc(N)cc(=O)[nH]2)cc1 | 2 | / | / | / | / | /
CCn1c(/N=C/c2c[nH]c3ccccc23)nc2ccccc21 | -6 | 0.4 | -21 | -2 | 57* | 0
COc1ccc(-n2nc3cc(N)c(Br)cc3n2)cc1 | 18 | / | / | / | / | /
CCc1cc2c(CN3CCN(CCO)CC3)cc(=O)oc2cc1O | -18 | 1 | 52* | 1 | 0 | -4
CCCCN1C(=O)C(CC(=O)NCc2cccs2)CC(C(=O)N(C(C)C)C(C)C)=C1C (stereo not given) | 11 | / | / | / | / | /
CSc1ccc(/C=C2\C(=N)N3N=C(CC(=O)N4CCCCC4)SC3=NC2=O)cc1 | 5 | / | / | / | / | /
SMILES | TRAIL sens C8 | FLuc act counter | PPC-1+TRAIL kill | Wee1 stabilizer | FLuc inhib CS | PKD1 kinase inh
CC(=O)Nc1ccc(C(=O)OCC(=O)NCc2cccs2)cc1 | -10 | / | / | / | / | /
COc1ccc(CCN2CC(C(=O)OCC(=O)Nc3c(C)nn(-c4ccccc4)c3C)CC2=O)cc1OC (stereo not given) | -5 | / | / | / | / | /
CC(=O)Nc1ccc(NC(=O)c2ccc(NS(=O)(=O)c3cc(C(C)(C)C)ccc3C)cc2)cc1 | -5 | 1 | 7 | 0 | -3 | 3
CCS(=O)(=O)c1ncc(Cl)c(C(=O)Nc2ccc(S(=O)(=O)N3CCC(C)CC3)cc2)n1 | 94* | / | / | / | / | /
COc1ccc(CNS(=O)(=O)c2ccc(OC)cc2)cc1 | -8 | 1.1 | 26 | 1 | -6 | -4
CCc1ccc([C@H]2[C@@H]3C(=O)C[C@@H]4C(=O)N(c5ccccc5)C(=O)[C@@H]4[C@@H]3CN2S(=O)(=O)c2ccc(C)cc2)cc1 | 86* | / | / | / | / | /
Cc1c(/C=C/C(=O)c2ccc(Cl)s2)cnn1C | -5 | 0.4 | 14 | 8 | 62* | 8
CC1CCCC(CC(=O)O)(CC(=O)O)C1 (stereo not given) | -5 | / | 10 | 0 | / | /
Cc1cc(-c2nc3cc(F)ccc3s2)ccc1N | 73* | / | / | / | / | /
Cc1cc(C)c(S(=O)(=O)NCc2ccccn2)c(C)c1 | 16 | / | / | / | / | /
CC(C)=NNc1ncnc2nc[nH]c12 | 8 | / | / | / | / | /
C/C(=N\NC(=O)c1cc2ccccc2cc1O)c1cccs1 | 53* | / | / | / | / | /
COc1ccccc1-c1cnc(C(O)c2ccc(Cl)cc2)[nH]1 (stereo not given) | 5 | / | / | / | / | /
COc1ccccc1CNC(=O)CSc1ccsc1[N+](=O)[O-] | -10 | 1 | -9 | 9.2* | -1 | -2
CC1=C(C(=O)Nc2ccc(C)cc2C)C(c2ccc(C)o2)NC(=S)N1 (stereo not given) | -8 | 1.1 | 19 | 1 | -9 | -7
CCCc1cc(=O)oc2c3c(cc(OCC(=O)N[C@@H](C)C(=O)O)c12)OC(C)(C)CC3 | -7 | / | / | / | / | /
O=C(CSc1ccc2nnc(-c3cccnc3)n2n1)c1ccccc1 | 3 | 1 | 18 | 5 | -4 | 112*
Cc1ccc(S(=O)(=O)CCC(=O)Nc2ccc3nc(C)sc3c2)cc1 | 2 | 1 | -6 | 11* | -2 | -3
N#Cc1cnc(N)c(Br)c1 | 0 | 1 | 17 | 11* | -4 | -2
CC(C)c1ccccc1NC(=O)CNCCc1ccc(C(F)(F)F)cc1 | -4 | / | 22 | -3 | / | /
O=C1N(Cc2cccc(Cl)c2)C[C@@H]2C[C@@H](c3ccccn3)N3CCC[C@@]123 | 11 | 1 | -5 | 9.4* | -2 | -11
Cc1cc2nc3c(c(=O)n2[nH]1)CCCC3 | -18 | 1.1 | -1 | 1 | -6 | 0
O=C1CN(c2nc3nonc3nc2N2CCCCC2)CCN1 | 12 | 1 | 9 | -1 | -1 | 2
Cc1nnc(NC(=O)c2cc(S(=O)(=O)N3CCCCC3)ccc2Cl)s1 | -25 | / | / | / | / | /
Cc1ccccc1OCCNC(=O)c1ccc2ccccc2n1 | -10 | 1 | -2 | 9.6* | 4 | -6
CCCCN(CC)S(=O)(=O)c1ccc(C(=O)N=c2sc3cc(NC(C)=O)ccc3n2C)cc1 | 61* | 1 | 9 | 0 | 1 | 8
